Bioassay records from PubChem.
KCNQ1 inh: human KCNQ1 channel inhibition; P51787; CHO-K1 KCNQ1, FluxOR thallium flux fluorescence; active compounds read high; B-score at 10 µM; actives 1.3% (n = 310,000); AID 2642;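 active means compounds whose thallium flux B-score, printed positive for inhibition, exceeds three library SD while starting fluorescence stays within three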;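 further: channel opened by potassium depolarization with thallium stimulus after 20 min compound exposure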
KCNK3 block: human KCNK3 channel inhibition, primary screen; O14649; CHO-KCNK3 thallium flux, FluxOR fluorescence; active compounds read low; B-score at 10 µM; actives 0.84% (n = 340,000); AID 602410;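 active means B-score under library mean minus 4 SD, starting fluorescence ratio at most library mean plus 5 SD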;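 further: more negative B-score means stronger inhibition of thallium flux through KCNK3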
KCNK9 inh: inhibitors of human KCNK9 two-pore domain potassium channel; Q9NPC2; HEK293 KCNK9, FluxOR thallium flux fluorescence; active compounds read low; AID 488922; B-score at 10 µM; actives 1.2% (n = 310,000);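 active means ratio B-score over 3 SD below the library mean, with starting fluorescence within 5 SD of its mean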;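 further: negative B-score means less thallium flux so channel inhibition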
Target sequence (Q9NPC2 whole entry, looked up, the tested form may be a part): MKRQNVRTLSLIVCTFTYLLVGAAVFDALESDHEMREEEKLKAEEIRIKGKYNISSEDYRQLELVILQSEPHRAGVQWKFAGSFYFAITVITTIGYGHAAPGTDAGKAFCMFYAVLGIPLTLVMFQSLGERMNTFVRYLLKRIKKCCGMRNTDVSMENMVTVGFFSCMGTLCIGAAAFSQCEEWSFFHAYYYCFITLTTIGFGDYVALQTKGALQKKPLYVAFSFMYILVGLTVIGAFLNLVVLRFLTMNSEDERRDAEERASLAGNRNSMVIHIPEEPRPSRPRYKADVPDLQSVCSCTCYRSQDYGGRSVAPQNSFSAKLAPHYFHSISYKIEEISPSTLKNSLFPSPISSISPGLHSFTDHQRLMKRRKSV
KCNQ1 pot: human KCNQ1 channel potentiation or activation. CHO-K1 KCNQ1, thallium flux FluxOR fluorescence; active compounds read high. B-score at 10 µM. actives 0.35% (n = 310,000). AID 2648;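 active means fluorescence ratio B-score, a plate-corrected score, at least three library SD, with initial intensity B-score within 5 SD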
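Medium – assay buffer, equal DMSO in all wells · Material – CHO-K1 cell line with stable KCNQ1 potassium channel expression · Signal – kinetic FluxOR thallium fluorescence, 10-s 1-Hz baseline, 110-s post-stimulus read · Compound – single concentration per compound, DMSO matched to controls · Schedule – 37 °C overnight plating, 90-min dark dye load, 20-min compound pretreatment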
hERG rescue: compounds protecting human hERG from proarrhythmic drug block | Q12809 | actives 0.51% (n = 310,000) | activation (rescue from dofetilide block), less the hit threshold, % at 10 µM | CHO-hERG, FluxOR thallium flux, dofetilide IC70 present;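 active means activation above the mean of controls blocked by dofetilide plus 5 SD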;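 further: thallium influx through hERG after potassium depolarization seen as dye fluorescence rise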
Kir21 inh: blocks the mouse Kir2.1 inward-rectifier potassium channel; AID 1672; B-score at 10 µM; actives 0.85% (n = 310,000); HEK293-Kir2.1, FluxOR thallium flux fluorescence; active compounds read low;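 active means fluorescence ratio B-score at or below minus 3 SD of library scores, with starting-brightness B-score within 2 SD, cut at about -4.2 in these data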;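 further: channel flux triggered by added potassium and thallium sulfate stimulus; B-score of peak minus minimum fluorescence over baseline after thallium stimulus; more negative B-score means stronger Kir2.1 block with less thallium influx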
* hit, by the source's call; i = inactive; . = not tested or not shown; ! = a repeat was not active. A selection: hits, their analogues and other compounds. The true share with any hit is near 3.8%.

SMILES	KCNQ1 inh	KCNK3 block	KCNK9 inh	KCNQ1 pot	hERG rescue	Kir21 inh
O=C(Cc1cc(=O)[nH][nH]1)N/N=C/c1c(Cl)cccc1Cl	i	i	i	i	-2	-4.3*!
O=C(NC1CCCCC1)c1cc(-c2cccc(Cl)c2)on1	i	i	i	i	-1	-1.2
Oc1ccc(CN2CCc3ccccc3C2)c2cccnc12	i	i	i	i	-5	-10*
CN(CC(=O)Nc1cccc(F)c1)C(=O)c1ccccc1Cc1ccccc1	i	i	i	i	-14	-1.4
O=C(Nc1ccc(OC(=O)c2cccs2)cc1)c1ccco1	i	i	i	i	-3	1.2
Cc1ccccc1-n1nc(C(=O)c2cccs2)cc(-c2nc3ccccc3[nH]2)c1=N	6*	i	i	i	-17	-0.41
Cc1cccc(NC(=O)C(C)Oc2ccc(C)nc2[N+](=O)[O-])c1 (centres undefined)	.	i	.	.	.	.
OC(CNCc1ccccc1)(c1ccc(F)cc1)c1ccc(F)cc1	i	i	-7.7*	i	-13	-7.3*
Cc1ccc(C)c(SCC(=O)NCC(c2ccco2)N2CCCCC2)c1 (centres undefined)	i	i	i	i	-14	-3.7
O=C(NNC(=S)Nc1ccc(C(=O)O)c(O)c1)c1ccncc1	.	i	.	.	.	.
CC(C)(C)c1cc[n+](-c2[nH]c(=O)sc2/C=N/NC([S-])=Nc2ccccc2)cc1	8*	i	i	i	-28	-9.3
CC(NS(=O)(=O)c1c(N)n(C)c(=O)n(C)c1=O)c1ccccc1 (centres undefined)	i	i	i	i	-8	-0.82
CCc1ccc(CNCc2ccc(F)cc2)cc1	i	i	i	i	-12	-6.9*
Cc1cccc(OCCSc2nncn2C)c1	i	i	i	i	9.8*	-0.63
Cc1cc2nc3ccc(=[N+](C)C)cc-3sc2cc1N	6*	i	i	i	-12	2.2
O=S(=O)(c1cnccc1N1CCN(CCO)CC1)N1CCCCC1	i	i	i	i	-7	0
CCOC(=O)/C=C1/SCC(=O)N1CCOc1cccc(Br)c1	.	i	.	.	.	.
CCC1Oc2ccccc2N(CC(=O)NCCN2CCCC2)C1=O (centres undefined)	i	i	i	i	-6	-0.42
CC1CCC/C=C/C(=O)c2c(O)cc(O)cc2CC(=O)O1 (centres undefined)	7*	i	i	i	-16	-1
Cc1ccc(C(=O)NCC(=O)NCCSc2ccc(Br)cc2)cc1	i	i	i	i	-13	-0.71
CC1=NN(c2ccccc2)C(=O)/C1=C/c1ccc(Cl)cc1	8*	i	i	i	-6	-0.05
Cc1ccc(C)c(NC(=O)CN(C)C(=O)c2ccccc2Cc2ccccc2)c1	i	i	i	i	-7	-4.3*
CCOC(=O)COc1cc(N2C(=O)CSCC2=O)c(Cl)cc1Cl	i	i	i	i	2	-1.6
Cc1ccccc1C(=O)NNC(=O)C1CC(=O)N(c2ccc3c(c2)OCCO3)C1 (centres undefined)	.	i	.	.	.	.
CCOc1ccc(C2=CSC3=NCCN23)cc1Cl	i	i	i	i	-6	0.4
SMILES	KCNQ1 inh	KCNK3 block	KCNK9 inh	KCNQ1 pot	hERG rescue	Kir21 inh
CC(NC(=O)CN1C(=O)NC2(CCCCC2)C1=O)c1ccc(S(N)(=O)=O)cc1 (centres undefined)	.	i	.	.	.	.
CC(C)OC(=O)c1c(N)n(CCCN2CCOCC2)c2nc3ccccc3nc12	i	i	i	i	-3	-0.05
O=C1S/C(=C\c2ccc(O)c([N+](=O)[O-])c2)C(=O)N1Cc1cccc([N+](=O)[O-])c1	11*	i	i	i	-9	0
CC(C)c1ccccc1NC(=O)COC(=O)c1cccnc1	i	i	i	i	-6	0.33
Cc1ccc(CN(CC(O)COc2cccc3[nH]cc(C)c23)C(C)(C)C)cc1 (centres undefined)	i	i	i	i	-7	-1.9
O=C1C(=C(I)I)c2ccccc2-c2ccccc21	.	-9.4*	.	.	.	.
CC(C)(C)OC(=O)NCCc1nnc(SCc2ccccc2)o1	i	i	i	i	-8	-6.1*
CC(C)NC(=O)c1nc2c(nnn2Cc2cccc(Cl)c2)c(=O)[nH]1	i	i	i	i	-8	-0.05
CC(C)(C)c1ccccc1OCCCCCn1ccnc1	i	i	i	i	-22	-7.4*
Cc1sc2nc[nH]c(=S)c2c1-c1ccccc1	i	i	i	12*	20*	-0.17
COc1ccccc1CCNC(=O)COc1cccc2c1OC(C)(C)C2	i	i	i	i	-15	-6.4*
COCCN(CCOC)Cc1c(O)ccc2c3c(c(=O)oc12)CCC3	i	i	-7.1*	i	-7	-1.1
COc1ccc(C(C)NCCC(c2ccc(OC(C)C)cc2)c2ccccc2OC)cc1 (centres undefined)	6*	i	i	i	-23	-6.6*
Cc1cc(N/N=C/c2c(O)ccc3ccccc23)nc(-c2ccccc2O)n1	10*	i	i	i	-13	2.1
NC(=O)c1ccccc1NC(=O)c1ccoc1	i	i	i	i	-6	0.06
Cc1cc(C)c(O)c(NC(=S)NC(=O)Cc2ccccc2)c1	i	i	i	i	4.8*	2.4
Cn1c(SCC(=O)Nc2ccccc2Br)nnc1-c1cnccn1	i	i	i	i	-8	-0.38
COc1cccc(-c2nn(-c3ccccc3)cc2CN(C)C(C)c2ccon2)c1 (centres undefined)	6*	i	i	i	-5	-0.11
COc1ccccc1C(C)NS(=O)(=O)c1cccs1 (centres undefined)	i	.	i	i	-4	-4.5*
CC(=O)N[C@H]1[C@H](OC2CCCCC2)O[C@H](COC(C)=O)[C@@H](OC(C)=O)[C@@H]1OC(C)=O	i	i	i	8*	-2	0.17
CCN(CC)CC#CCC(OC)(c1ccccc1)c1ccccc1	i	i	i	i	-21	-3
O=C(O)COc1ccccc1/C=N/NC(=O)CN1CCN(S(=O)(=O)c2ccc(Br)cc2)CC1	i	i	i	i	-10	1.6
CCC(C(=O)OCC(=O)NC(=O)c1ccccc1OC)c1ccccc1 (centres undefined)	i	i	i	i	-15	-8.1*
